Data on 23 compounds can be found in ChEMBL document CHEMBL1137442, “Synthesis and anticonvulsant evaluation of 4-(4-alkoxylphenyl)-3-ethyl-4H-1,2,4-triazoles as open-chain analogues of 7-alkoxyl-4,5-dihydro[1,2,4]triazolo[4,3-a]quinolines” (Bioorg Med Chem, 2007).

Active and inactive are the calls of the source.

A short description of data set [1]: Neurotoxicity in ip dosed C57B/6 mouse after 30 mins by rotarod test. The class given is toxicity, organism-based. The conditions noted are these: in vivo. Summed up: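 Mice, groups of 10, given a range of ip doses to define 10–90% minimal neurotoxicity. At 30 min after dosing, each mouse was placed on a 1-in. knurled rod rotating at 6 rpm for 1 min. Neurotoxicity meant failure to keep equilibrium in each of three trials.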
Background: In the rotarod test animals must keep their balance on a rotating rod.

The species named for data set [2] is Mus musculus. In words: Protective index, ratio of TD50 for C57B/6 mouse by rotarod test to ED50 for C57B/6 mouse by MES test. The format is functional.
In data set [3] the test system is Mus musculus. Nature of the data set: Anticonvulsant activity against MES-induced seizure in ip dosed C57B/6 mouse by MES test. The format is functional. The settings on record: C57B/6, ip. The method in brief: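 Mice, groups of 10, given a range of intraperitoneal doses until at least three points fell within 10–90% protection. MES was tested 30 min after dosing, with current applied via corneal electrodes for 0.2 s. Protection was defined as abolition of the hind-leg tonic maximal extension.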

The species named for data set [4] is Mus musculus. In words: Anticonvulsant activity against isoniazid-induced seizure in C57B/6 mouse. The format is functional. The method in brief: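 Isoniazid was given ip at 250 mg/kg, a dose set by a dose–percent effect curve to convulse 100% of animals. Test compounds were given beforehand. ED50 was the dose protecting 50% of animals from tonic convulsions.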

Data set [5] relates to Mus musculus. Nature of the data set: Anticonvulsant activity against strychnine-induced seizure in C57B/6 mouse at 300 mg/kg. The class given is functional, organism-based. Also on record: dose 300 mg/kg. The method in brief: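 Strychnine chlorhydrate in saline (1.2 mg/mL, 1 mL/kg) was given sc as a 100%-convulsant dose after compound pretreatment, with the compound tested at 300 mg/kg. Mice were housed individually and observed for 30 min, recording seizure onset time, number of tonic seizures and lethality.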

The species named for data set [6] is Mus musculus. Nature of the data set: Anticonvulsant activity against thiosemicarbazide-induced seizure in C57B/6 mouse. The class given is functional. Summed up: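 Thiosemicarbazide 50 mg/kg ip, a fully convulsant dose, was given 1 h after test treatment. Latency and duration of convulsions, plus lethality latency and percentage, were recorded over 2 h 30 min. ED50 was the dose preventing tonic convulsions in 50% of treated animals.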

The species named for data set [7] is Mus musculus. In words: Anticonvulsant activity against 3-mercaptopropionic acid-induced seizure in C57B/6 mouse. The class given is functional. The method in brief: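 3-Mercaptopropionic acid 40 mg/kg in saline was injected sc 1 h after test treatment. Convulsion latency and duration, plus lethality latency and percentage, were recorded over 1 h. ED50 was the dose preventing tonic convulsions in 50% of treated animals.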

For data set [8], the species on record is Mus musculus. Nature of the data set: Anticonvulsant activity against pentylenetetrazole-induced seizure in C57B/6 mouse. The format is functional. Summed up:
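Pentylenetetrazole 85 mg/kg sc, a dose giving 100% convulsions, was given 30 min after test treatment. Latency and duration of convulsions, plus latency and percentage of lethality, were recorded over the following 1 h. ED50 was the dose preventing tonic convulsions in 50% of treated animals.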

`c1ccc(COc2ccc3c(c2)CCc2nncn2-3)cc1`: the TD50 (commonly the dose at which the toxic effect under study appears in half of the subjects) at 0.5 h in data set [1] is 61.4 mg/kg. In the data set listed under Mus musculus [2], the “Ratio TD50/ED50” value came to 3.5. In the data set on Mus musculus [3], the 50% effect level (ED50) was put at a dose of 17.3 mg/kg.
The like results for `CCc1nncn1-c1ccc(OCc2ccc3c(c2)OCO3)cc1` were, in that order, 189 mg/kg, 9.4 and 20.1 mg/kg.
In the same order, the values of `CCc1nncn1-c1ccc(OCc2ccccc2Cl)cc1` are 76.1 mg/kg, 5.8 and 13.2 mg/kg.
The like results for `CCCCCCOc1ccc(-n2cnnc2CC)cc1` were, in that order, 62.1 mg/kg, 4.7 and 13.2 mg/kg.
With `CCc1nncn1-c1ccc(OCc2ccc(OC)cc2)cc1`, the TD50 at 0.5 h in data set [1] worked out at 132 mg/kg. Further, the “Ratio TD50/ED50” value in the data set filed under Mus musculus [2] was found to be 8.3. For the same compound, the 50% effect level in the data set with Mus musculus [3] (ED50) was put at a dose of 15.8 mg/kg.
Take `CCCCCCCCCCCCOc1ccc(-n2cnnc2CC)cc1`: the 50% effective dose (ED50) (as a rule, the dose that gives a 50% effect, or the effect in half of the subjects) with Mus musculus [3] is over 100 mg/kg.
In turn, `CCc1nncn1-c1ccc(OCc2c(F)cccc2F)cc1` had a TD50 at 0.5 h in data set [1] of 109 mg/kg. Besides, the “Ratio TD50/ED50” value in the data set listed under Mus musculus [2] is 6.9. Further, the ED50 in the data set with Mus musculus [3] worked out at 15.8 mg/kg.
The like results for `CCCCCCOc1ccc2c(c1)CCc1nncn1-2` were, in that order, 30.3 mg/kg, 2.2 and 13.5 mg/kg.
The like results for `CCc1nncn1-c1ccc(OCc2cccc(Cl)c2)cc1` were, in that order, 110 mg/kg, 4 and 27.4 mg/kg.
In the case of `CCc1nncn1-c1ccc(OCc2cccc(F)c2)cc1`, in data set [1], the TD50 at 0.5 h turned out to be 91.2 mg/kg. Besides, the “Ratio TD50/ED50” value in the data set listed under Mus musculus [2] was found to be 4. The 50% effective dose (ED50) in the data set on Mus musculus [3] is 22.8 mg/kg.
The like results for `CCc1nncn1-c1ccc(OCc2ccc(Cl)cc2)cc1` were, in that order, 137 mg/kg, 10.4 and 19.7 mg/kg.
In the same order, the values of `CCc1nncn1-c1ccc(OCc2c(Cl)cccc2Cl)cc1` are 132 mg/kg, 8.3 and 15.8 mg/kg.
In the same order, the values of `CCCCCCCOc1ccc(-n2cnnc2CC)cc1` are 45.6 mg/kg, 5.5 and 8.3 mg/kg.
Regarding `Cc1ccc(COc2ccc3c(c2)CCc2nncn2-3)cc1`, the TD50 at 0.5 h in data set [1] was 65.8 mg/kg. For the same compound, in the data set filed under Mus musculus [2], the “Ratio TD50/ED50” value came out at 3.2. The compound also came in with an ED50 with Mus musculus [3] of 20.5 mg/kg.
In the same order, the values of `CCc1nncn1-c1ccc(OCc2ccc(C)cc2)cc1` are 101 mg/kg, 4 and 25.5 mg/kg.
In the same order, the values of `CCc1nncn1-c1ccc(OCc2ccc(F)cc2)cc1` are 91.3 mg/kg, 4 and 22.8 mg/kg.
`CCCCOc1ccc(-n2cnnc2CC)cc1` yielded a median effective dose (ED50) with Mus musculus [3] of over 100 mg/kg.
In turn, `CCc1nncn1-c1ccc(OCc2ccccc2F)cc1` showed a TD50 at 0.5 h in data set [1] of 61.5 mg/kg. Moreover, in the data set filed under Mus musculus [2], the “Ratio TD50/ED50” value is recorded as 2.9. In the data set on Mus musculus [3], the ED50 turned out to be 21.2 mg/kg.
The compound `CCCCCCCCOc1ccc(-n2cnnc2CC)cc1` came in with a TD50 at 0.5 h in data set [1] of 82.2 mg/kg. Also, the median effective dose (ED50) in the data set listed under Mus musculus [4] is 38.1 mg/kg; in the data set listed under Mus musculus [6], 31.7 mg/kg; in the data set on Mus musculus [3], 8.8 mg/kg; in the data set listed under Mus musculus [7], 22.8 mg/kg; in the data set filed under Mus musculus [8] it was 26.4 mg/kg. The “Ratio TD50/ED50” value in the data set filed under Mus musculus [2] came out at 9.3. Also, in the data set with Mus musculus [5], the outcome was inactive.
In turn, `CCCOc1ccc(-n2cnnc2CC)cc1` displayed a 50% effective dose (ED50) in the data set on Mus musculus [3] of over 100 mg/kg.
For `CCOc1ccc(-n2cnnc2CC)cc1`, the median effective dose (ED50) with Mus musculus [3] was over 100 mg/kg.
In data set [1], `Fc1ccc(COc2ccc3c(c2)CCc2nncn2-3)cc1` returned a TD50 at 0.5 h of 54.5 mg/kg. For the same compound, the “Ratio TD50/ED50” value in the data set filed under Mus musculus [2] amounted to 4.6. The same compound returned an ED50 in the data set with Mus musculus [3] of 11.8 mg/kg.
`CCc1nncn1-c1ccc(OCc2ccccc2)cc1` showed a TD50 at 0.5 h in data set [1] of 102 mg/kg. In addition, the “Ratio TD50/ED50” value in the data set listed under Mus musculus [2] was 4.9. This compound displayed an ED50 in the data set with Mus musculus [3] of 20.8 mg/kg.
